Results taken from ChEMBL document CHEMBL1144084, “Semisynthesis and cytotoxicity of styryl-lactone derivatives” (J Nat Prod, 1999).
≈ marks a conversion by molar mass, not a printed value. Calls of active or inactive are those of the source. The calls are words filed in the database; no cut-off is given here.

Legend:
L1210 [1] = assay: Cytotoxicity against mouse L1210 cells after 48 hrs by MTT assay; format: functional, cell-based; details: L1210, 48 h
Summary of the method: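 Cells grown in RPMI 1640 with 10% fetal calf serum, 2 mM L-glutamine, penicillin/streptomycin and 10 mM Hepes (pH 7.4), exposed 48 h to graded drug concentrations. Read-out by microculture tetrazolium assay. IC50 is the concentration lowering optical density by 50% relative to untreated controls.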

L1210 [2] = assay: Cell cycle arrest in mouse L1210 cells by accumulation at G2M phase after 21 hrs relative to control; format: functional
Summary of the method: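 L-1210 cells incubated 21 h at 37 °C with various drug concentrations, fixed in 70% EtOH (v/v), washed, then stained 30 min at 20 °C in PBS with 100 µg/mL RNAse and 25 µg/mL propidium iodide. Value is percentage of cells accumulated in G2 + M phase after 21 h versus untreated control.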

SMILES: O=C1C=C[C@@H]2O[C@H](c3ccc([N+](=O)[O-])cc3)[C@@H](O)[C@@H]2O1
- IC50 (L1210 [1]): 3.2 µg/mL (≈ 11.5 µM)
- Activity (L1210 [2]): 35%

SMILES: O=C1C=C[C@@H]2O[C@H](c3ccccc3)[C@@H](O)[C@@H]2O1 [ALTHOLACTONE]
- IC50 (L1210 [1]): 2.9 µg/mL (≈ 12.5 µM)
- Activity (L1210 [2]): 35%

SMILES: CO[C@H]1[C@@H](O)[C@H](O)[C@@H](c2ccccc2)OC(=O)C[C@H]1OC
- IC50 (L1210 [1]): 5.2 µg/mL (≈ 17.5 µM)
- Activity (L1210 [2]): inactive

SMILES: O=C1C=C[C@@H]2O[C@H](c3c([N+](=O)[O-])cccc3[N+](=O)[O-])[C@@H](O)[C@@H]2O1
- IC50 (L1210 [1]): 5 µg/mL (≈ 15.5 µM)
- Activity (L1210 [2]): inactive

SMILES: O=C1C[C@@H](Cl)[C@@H]2O[C@H](c3ccccc3)[C@@H](O)[C@@H]2O1
- IC50 (L1210 [1]): 3.7 µg/mL (≈ 13.8 µM)
- Activity (L1210 [2]): 35%
